Bioassay records deposited in PubChem BioAssay by The Scripps Research Institute Molecular Screening Center.
HGIII-sPLA2 inh = Inhibits HGIII-sPLA2 liposome hydrolysis, primary screen | Q9NZ20 | QFRET BODIPY PC-A2 liposome hydrolysis, fluorescence | inhibition, % at 12.2 µM | 370,000 tested, 0.56% active | AID 743126;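 active means inhibition above mean plus 3 SD of compounds lying within the high and low control bounds, cut at about 19% in these data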;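 further: 0% = median of test compound wells and 100% = no enzyme DMSO wells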
PLCb3 inh = inhibitors of human phospholipase C beta3; Q01970; Purified PLC-beta3, fluorogenic substrate, fluorescence; inhibition, % at 12.2 µM; 370,000 tested, 0.18% active; AID 720704; in the data active means inhibition above about 11%;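 further: 0% = median of compound wells on plate and 100% = full blocker control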
Tb MetRS inh = blocks T. brucei methionyl-tRNA synthetase activity; purified T. brucei MetRS, ATP depletion, Kinase-Glo luminescence; inhibition, % at 11.9 µM; 360,000 tested, 0.4% active;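 active means inhibition above a per-plate cutoff of the control wells' mean inhibition plus 3 SD, cut at about 5.5% in these data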;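 further: 0% = DMSO wells median and 100% = median of wells with control inhibitor compound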
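technique = Kinase-Glo luminescence, ATP depletion format | system = purified MetRS (methionyl-tRNA synthetase) enzyme from Trypanosoma brucei | timing = 15 min preincubation, 2 h reaction, all 25 °C | evaluation = percent inhibition versus plate control medians | dosing = single dose, 11.9 µM final nominal, 0.9% final DMSO | also added = substrates ATP, L-methionine and bulk Escherichia coli tRNA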
PLC-gamma1 inh = blocks human PLC-gamma1 enzyme activity. purified PLC-gamma1, fluorogenic substrate, fluorescence. 370,000 tested, 0.84% active. AID 720700. inhibition, % at 12.2 µM; in the data active means inhibition above about 9.5%
Target sequence (P19174 whole entry, looked up): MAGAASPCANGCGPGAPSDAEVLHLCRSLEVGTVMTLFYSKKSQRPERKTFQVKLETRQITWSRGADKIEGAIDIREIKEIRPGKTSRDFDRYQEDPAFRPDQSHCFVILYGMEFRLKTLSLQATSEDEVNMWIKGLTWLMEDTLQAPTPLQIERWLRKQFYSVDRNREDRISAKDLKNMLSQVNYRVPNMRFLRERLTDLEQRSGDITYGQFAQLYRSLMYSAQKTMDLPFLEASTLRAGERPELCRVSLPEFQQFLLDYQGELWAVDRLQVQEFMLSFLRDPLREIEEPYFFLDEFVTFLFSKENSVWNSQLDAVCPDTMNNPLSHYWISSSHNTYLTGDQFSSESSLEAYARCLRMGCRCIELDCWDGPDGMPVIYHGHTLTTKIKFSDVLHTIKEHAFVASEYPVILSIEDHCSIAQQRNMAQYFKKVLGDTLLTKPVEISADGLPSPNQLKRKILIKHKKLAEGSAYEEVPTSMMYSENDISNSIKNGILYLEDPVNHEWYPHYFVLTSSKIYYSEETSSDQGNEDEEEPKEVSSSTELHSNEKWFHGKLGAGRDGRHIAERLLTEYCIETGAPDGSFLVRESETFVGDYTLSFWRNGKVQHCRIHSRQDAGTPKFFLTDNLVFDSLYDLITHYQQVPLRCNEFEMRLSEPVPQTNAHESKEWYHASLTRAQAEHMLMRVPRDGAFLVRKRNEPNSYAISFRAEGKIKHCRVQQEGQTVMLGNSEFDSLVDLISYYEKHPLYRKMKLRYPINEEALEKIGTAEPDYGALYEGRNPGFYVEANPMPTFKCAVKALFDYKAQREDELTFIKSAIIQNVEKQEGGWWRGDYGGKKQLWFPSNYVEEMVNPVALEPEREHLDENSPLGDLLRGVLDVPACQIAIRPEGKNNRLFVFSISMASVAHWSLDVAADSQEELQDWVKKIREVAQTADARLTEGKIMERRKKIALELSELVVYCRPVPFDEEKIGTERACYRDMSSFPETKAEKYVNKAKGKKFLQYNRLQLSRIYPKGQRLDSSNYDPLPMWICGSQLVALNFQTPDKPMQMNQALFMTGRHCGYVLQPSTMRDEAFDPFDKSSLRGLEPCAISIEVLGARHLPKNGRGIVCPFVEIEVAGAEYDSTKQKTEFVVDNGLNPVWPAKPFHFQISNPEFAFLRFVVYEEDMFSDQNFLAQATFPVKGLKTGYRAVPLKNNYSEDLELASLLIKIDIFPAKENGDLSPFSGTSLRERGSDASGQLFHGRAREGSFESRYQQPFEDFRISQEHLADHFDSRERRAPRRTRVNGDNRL
DAGLB inhibitor = diacylglycerol lipase beta (human) inhibition | Q8NCG7 | HEK293T DAGLB membrane lysate, EnzChek fluorogenic substrate | inhibition, % at 5.17 µM | 340,000 tested, 0.059% active | AID 504411; in the data active means inhibition above about 34%;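 further: 0% = enzyme with vehicle and 100% = wells lacking enzyme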
DAGLB inh conf = DAGLB (human) inhibition, confirmation screen; HEK293T DAGLB membrane lysate, EnzChek fluorogenic substrate; inhibition, % at 5.17 µM; 190 tested, 73% active; shares compounds with DAGLB inhibitor;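 active means mean inhibition over triplicate wells above a set limit taken from the primary lipase screen, cut at about 34% in these data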;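 further: 0% = DAGLB with DMSO and 100% = wells lacking DAGLB enzyme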
TbMetRS confirm = confirmation of Trypanosoma brucei MetRS inhibitors; T. brucei MetRS enzyme, luminescence (ATP depletion); 1,400 tested, 93% active; AID 624412; shares compounds with Tb MetRS inh; inhibition, % at 11.9 µM; in the data active means inhibition above about 7%
Jurkat cytotox = counter-screen for T. brucei MetRS inhibitors: Jurkat cell cytotoxicity | 1,400 tested, 12% active | AID 624413 | inhibition, % at 8.3 µM | Jurkat cells viability, ATP luminescence | shares compounds with Tb MetRS inh; in the data active means inhibition above about 15%;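 further: 0% = vehicle and 100% = reference inhibitor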
Tb MetRS inh FP = orthogonal test for Trypanosoma brucei MetRS inhibitors | purified T. brucei MetRS, fluorescence polarization | 1,400 tested, 44% active | shares compounds with Tb MetRS inh | inhibition, % at 11.9 µM; in the data active means inhibition above about 17%;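 further: 0% = vehicle wells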
An asterisk follows results filed as active. Shown are actives, neighbours in structure and some others; about 1.9% of the full set was active somewhere.

For C=C(C=O)CC1CC(O)[C@]2(C)OC3CC4OC5C[C@]6(C)O[C@]7(C)CCC8OC9C[C@]%10(C)OC%11C(C)=CC(=O)OC%11CC%10OC9C[C@@H](C)C8OC7CC6O[C@]5(C)C/C=C\C4OC3CC2O1 (stereo partly specified) the results were HGIII-sPLA2 inh -15, PLCb3 inh 2 and PLC-gamma1 inh -3.
CN1CCN(c2ccc(Cl)cc2N)CC1 was read as HGIII-sPLA2 inh -1, PLCb3 inh -2, Tb MetRS inh -1, PLC-gamma1 inh 1 and DAGLB inhibitor 2.
For O=C(CN1C(=O)[C@@H](Cc2ccc(O)cc2)N=C(c2ccccc2)c2ccccc21)NC1CCCCC1 the results were HGIII-sPLA2 inh -25, PLCb3 inh 2 and PLC-gamma1 inh 3.
Screening COCCCn1c(N)c(C(=O)OCCOC)c2nc3ccccc3nc21 returned HGIII-sPLA2 inh 14, PLCb3 inh inactive, Tb MetRS inh 0, PLC-gamma1 inh inactive and DAGLB inhibitor -4.
For Cc1ccc(C(=O)N[C@@H](C)CN2C3=NC[C@@H](Cc4ccccc4)N3C[C@H]2Cc2ccc(O)cc2)cc1Br the results were HGIII-sPLA2 inh -23, PLCb3 inh 5 and PLC-gamma1 inh 13*.
Clc1ccc(COC(Cn2ccnc2)c2ccc(Cl)cc2Cl)cc1 (stereo unspecified) was read as HGIII-sPLA2 inh -24, PLCb3 inh 0, Tb MetRS inh 6.1*, PLC-gamma1 inh 0, DAGLB inhibitor -1, TbMetRS confirm 20*, Jurkat cytotox 13 and Tb MetRS inh FP 14.
Screening O=[N+]([O-])c1ccc(Nc2ccccc2)cc1 returned HGIII-sPLA2 inh -8, PLCb3 inh -6, Tb MetRS inh -1, PLC-gamma1 inh -7 and DAGLB inhibitor 0.
`CCOC(=O)CC[C@@H]1CC[C@]2(CCCN(Cc3cccnc3)C2)O1` gave HGIII-sPLA2 inh 8, PLCb3 inh 0 and PLC-gamma1 inh 0.
C=C1C(=O)C(C)=C2C(=O)N3Cc4[nH]c5ccccc5c4CC3(C(=O)OC)C12 (stereo unspecified) was read as HGIII-sPLA2 inh 11, PLCb3 inh -6 and PLC-gamma1 inh -2.
`Cc1ccc(Cl)cc1N1CCN(CCN)CC1` gave HGIII-sPLA2 inh 0, PLCb3 inh 4, Tb MetRS inh 0, PLC-gamma1 inh 16* and DAGLB inhibitor 3.
CCn1nc(-c2ccccc2)nc2c(=O)n(C)c(=O)nc1-2 was read as Tb MetRS inh 27* and DAGLB inhibitor -31.
Nc1ccc(Cc2ccc(N)cc2)cc1 was read as HGIII-sPLA2 inh 6, PLCb3 inh 11*, Tb MetRS inh 0, PLC-gamma1 inh -1 and DAGLB inhibitor 3.
`O=[N+]([O-])c1cc(O)c(O)c([N+](=O)[O-])c1` gave HGIII-sPLA2 inh 0, PLCb3 inh -2, Tb MetRS inh 0, PLC-gamma1 inh -2, DAGLB inhibitor 42* and DAGLB inh conf 33.
For CCOC(=O)c1c(NS(=O)(=O)c2ccccc2)n(CCCOC)c2nc3ccccc3nc12 the results were HGIII-sPLA2 inh -1, PLCb3 inh inactive, Tb MetRS inh 14*, PLC-gamma1 inh inactive, DAGLB inhibitor -5, TbMetRS confirm 5, Jurkat cytotox 10 and Tb MetRS inh FP 3.
CN(C)Cc1c[nH]c2cc([N+](=O)[O-])ccc12 was read as HGIII-sPLA2 inh -5, PLCb3 inh 0, Tb MetRS inh 6.7*, PLC-gamma1 inh -1, DAGLB inhibitor 1, TbMetRS confirm 30*, Jurkat cytotox -3 and Tb MetRS inh FP 14.
For CC(Cc1ccccc1)NC(=O)Cc1ccc([N+](=O)[O-])cc1 (stereo unspecified) the results were HGIII-sPLA2 inh 2, PLCb3 inh 0, Tb MetRS inh 0, PLC-gamma1 inh 9.8* and DAGLB inhibitor -3.
